Assay results pooled from the literature.
Each line is one published result; the experiments were not run side by side.

SMILES | cell line | test | conditions | IC50
CC[C@H](C)[C@H](NC(=O)[C@H](CCCCN)NC(=O)[C@H](CCCCN)NC(=O)[C@H](CC(C)C)NC(=O)[C@H](CCCCN)NC(=O)[C@H](CCCCN)NC(=O)[C@H](Cc1ccccc1)NC(=O)[C@H](Cc1ccccc1)NC(=O)[C@H](CCCNC(=N)N)NC(=O)[C@H](CCCNC(=N)N)NC(=O)[C@@H](NC(=O)[C@H](CCCCN)NC(=O)[C@H](CCCNC(=N)N)NC(=O)[C@@H](NC(=O)[C@@H](N)Cc1ccc(O)cc1)[C@@H](C)CC)[C@@H](C)CC)C(=O)N[C@@H](CC(C)C)C(=O)N[C@@H](CCCCN)C(=O)N[C@@H](CCCCN)C(N)=O | THP-1 | cell growth or viability, resazurin | – | 5.2 µM
CC(C)[C@H](NC(=O)[C@H](Cc1c[nH]c2ccccc12)NC(=O)[C@H](Cc1c[nH]cn1)NC(=O)[C@H](CCCNC(=N)N)NC(=O)[C@H](CCCNC(=N)N)NC(=O)[C@H](Cc1c[nH]c2ccccc12)NC(=O)[C@H](Cc1c[nH]c2ccccc12)NC(=O)[C@H](Cc1c[nH]cn1)NC(=O)[C@H](Cc1c[nH]c2ccccc12)NC(=O)[C@H](CCCNC(=N)N)NC(=O)[C@@H](N)CCCCN)C(=O)N[C@H](C(=O)N[C@@H](Cc1c[nH]c2ccccc12)C(N)=O)C(C)C | THP-1 | cell growth or viability, MTT | – | 103 µM
O=C(NCc1ccccc1)c1cn(Cc2ccc(C(F)(F)F)cc2)c2ccc(Oc3ccccc3)cc2c1=O | MCF7 | cell growth or viability, MTT | 24 h | 9.4 µM
O=C1CCP(=S)(c2ccccc2)CC1 | SW-620 | cell growth or viability, MTT | 72 h | 6.3 µM
O=C(NCc1ccc(O)cc1)c1cn(Cc2ccc(F)cc2)c2ccc(Oc3ccccc3)cc2c1=O | MCF7 | cell growth or viability, MTT | 24 h | > 500 µM
CC[C@@]1(O)C(=O)OCc2c1cc1n(c2=O)Cc2cc3ccccc3nc2-1 | MP46 | cell growth or viability, ATP luminescence | 72 h | 0.21 µM
S=P1(C2CCCCC2)CCCCC1 | SW-620 | cell growth or viability, MTT | 72 h | > 100 µM
COc1ccc2c(c1OC)CN1CCc3cc4c(cc3[C@@H]1C2)OCO4 | HepaRG | reactive oxygen species, inhibitor | 16 h | 2.69 µM
O=C1CCP(c2ccccc2)CC1 | SW-620 | cell growth or viability, MTT | 72 h | 73.7 µM
O=C(NCc1ccc(F)cc1)c1cn(Cc2ccc(C(F)(F)F)cc2)c2ccc(Oc3ccccc3)cc2c1=O | MCF7 | cell growth or viability, MTT | 24 h | 8.32 µM
